Compounds with a hit are over-represented: about 3.5% of the library has one in this group of screens.
RGS4 inh: RGS4 inhibitors, primary screen, cell-based, HEK293 M3R inducible RGS4, calcium flux; Regulator of G-protein signaling 4 (Homo sapiens), P49798; Fluo-4 calcium flux; active compounds read high; triggered by carbachol at its EC20; B-score at 10 µM; 0.45% of 310,000 active; AID 463165, 2010;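 active = B-score, a plate-corrected calcium signal, over three deviations above library mean, with baseline fluorescence within five deviations of library mean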;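 also: RGS4 expression induced by doxycycline in cells with stable M3 receptor; B-score is computed from the integrated fluorescence ratio over baseline after carbachol; higher B-score means a larger calcium signal and so more RGS4 inhibition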
Target sequence (P49798 whole entry, looked up): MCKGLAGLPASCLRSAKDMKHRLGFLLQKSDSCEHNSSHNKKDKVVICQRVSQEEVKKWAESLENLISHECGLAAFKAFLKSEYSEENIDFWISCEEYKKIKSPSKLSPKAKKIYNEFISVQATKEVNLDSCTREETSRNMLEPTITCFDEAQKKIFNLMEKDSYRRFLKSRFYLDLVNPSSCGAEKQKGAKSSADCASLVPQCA
MrgX1 antagonist: antagonists of human MrgX1 receptor, primary screen, HEK293 cells, Fluo-4 calcium flux. B-score at 10 µM. 1.3% of 310,000 active. AID 588676, 2011. Mas-related G-protein coupled receptor member X1 (Homo sapiens), Q96LB2. BAM8-22 antagonism; active compounds read low;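 active = calcium-response B-score plate-corrected more than 3 library SD below zero, starting fluorescence within 5 deviations, no agonist response on first addition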;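 also: peak minus trough fluorescence over baseline after final BAM8-22 challenge near maximal dose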
Target sequence (Q96LB2 whole entry, looked up): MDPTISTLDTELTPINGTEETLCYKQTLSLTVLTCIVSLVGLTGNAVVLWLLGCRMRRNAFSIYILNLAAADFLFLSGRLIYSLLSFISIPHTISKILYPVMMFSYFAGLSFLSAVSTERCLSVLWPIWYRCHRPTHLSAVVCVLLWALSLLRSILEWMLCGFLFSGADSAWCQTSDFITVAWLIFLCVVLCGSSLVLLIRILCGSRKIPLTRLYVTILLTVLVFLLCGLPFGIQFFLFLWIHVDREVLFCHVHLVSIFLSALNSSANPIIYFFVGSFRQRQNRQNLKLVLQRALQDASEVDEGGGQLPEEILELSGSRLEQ
MrgX1 agonist: agonists of human MrgX1 receptor, primary screen, HEK293 cells, Fluo-4 calcium flux; AID 588627, 2011; Fluo-4 calcium fluorescence, agonist mode; active compounds read high; 0.44% of 310,000 active; B-score at 10 µM; Mas-related G-protein coupled receptor member X1 (Homo sapiens), Q96LB2;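 active = calcium response B-score plate-corrected fluorescence ratio at least 3 library SD, with starting fluorescence B-score inside 5 SD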
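System – MrgX1-expressing HEK293 cells · Incubation – cells plated overnight, dye loaded 0.5 h 37 °C, 0.5 h room temperature · Technique – kinetic Fluo-4 NW fluorescence of intracellular calcium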
MrgX1 PAM: positive allosteric modulators of MrgX1, primary screen, HEK293 cells, Fluo-4 calcium flux | Mas-related G-protein coupled receptor member X1 (Homo sapiens), Q96LB2 | FDSS; active compounds read high | B-score at 10 µM | 0.63% of 310,000 active;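 active = plate-corrected calcium response at least 3 library SD above typical, normal starting fluorescence, not activating the receptor alone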;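 also: compound read alongside a low EC10 to EC30 dose of BAM8-22 agonist; peak minus trough fluorescence over baseline measured at the second addition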
RGS4 act: RGS4 potentiators or activators, primary screen, cell-based, HEK293 M3R inducible RGS4, calcium flux; carbachol calcium flux Fluo4; active compounds read low; B-score at 10 µM; 0.92% of 310,000 active; AID 463111, 2010;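 active = B-score of the integrated calcium signal more than 4 SD below the library mean, with starting fluorescence not abnormally high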;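 also: negative B-score means reduced calcium response which marks RGS4 activation or potentiation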
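Material: Inducible-RGS4 HEK293 cells carrying M3 receptor; also added: carbachol at ECmax as muscarinic agonist stimulus; incubation: compound preincubation 20 min at room temperature before agonist; signal: Fluo4-AM (2 µM) calcium-flux fluorescence, kinetic read; measure: integrated calcium ratio converted to B score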
* marks the source's active call; other numbers are inactive results; i = inactive; · = no result given.

SMILES | RGS4 inh | MrgX1 antagonist | MrgX1 agonist | MrgX1 PAM | RGS4 act
COC(=O)c1ccc(Oc2c(Cl)cccc2[N+](=O)[O-])cc1 | i | i | i | 8.57* | i
CC1CCC2(CC1)NC(=O)N(CC(=O)Nc1ccc3[nH]c(=O)[nH]c3c1)C2=O (stereo not given) | i | i | i | i | i
Cn1c(NNC(=O)C2CCCCC2)cc(=O)n(C)c1=O | i | i | i | i | i
O=C(OCC1OC(n2ncc(=O)[nH]c2=O)C(OC(=O)c2ccccc2)C1OC(=O)c1ccccc1)c1ccccc1 (stereo not given) | i | i | i | i | -7.2*
Cc1sc(NC(=O)c2ccco2)c(CN2CCC(C)CC2)c1C | i | i | i | i | i
CCOc1ccc(OCCOC(=O)CNC(=O)c2ccc(Cl)cc2Cl)cc1 | i | -7* | i | i | i
CCc1cc2c(-c3ccccc3)cc(=O)oc2c(CN2CCOCC2)c1O | i | i | 42.6* | i | i
COc1ccccc1N=Nc1c(C)n[nH]c1C | i | i | i | i | i
CC(=O)Nc1sc(C)c(C)c1C(=O)OCC(=O)N(CC(C)C)c1c(N)n(Cc2ccccc2)c(=O)[nH]c1=O | i | i | i | i | -7.75*
CC1=CC2=NC(=O)/C(=C/c3cccn3Cc3ccccc3)C(=N)N2O1 | i | i | i | i | i
COc1ccc(/C=N/NC(=O)NC23CC4CC(CC(C4)C2)C3)c(OC)c1 | i | i | i | 6.95* | i
CC1(C)CC(=O)C2=C(C1)OC1=C(C(=O)CC(C)(C)C1)C2c1cc([N+](=O)[O-])cc([N+](=O)[O-])c1O | i | i | i | i | i
c1ccc(Nc2ccc3c4c(cccc24)CC3)cc1 | i | i | i | i | i
C/C(=N\Nc1ccc([N+](=O)[O-])cc1)c1ccc(O)cc1 | i | -5.57* | i | i | i
COC(=O)c1sc(NC(=O)c2ccc(C)o2)nc1C | i | i | i | i | i
O=C(CN1C(=O)S/C(=C/c2ccc(N3CCOCC3)cc2)C1=O)N1CCOCC1 | i | i | i | i | -7.24*
Cc1cc(C)cc(OCC(=O)Nc2cccc(-c3nnc(-c4ccco4)o3)c2)c1 | i | i | i | i | -7.57*
Cn1c(=O)n(Cc2ccccc2)c2ccccc21 | i | i | i | i | i
O=C(Nc1ccc([N+](=O)[O-])cc1)Nc1ccon1 | i | -4.55* | i | i | i
CCCCN(CCCC)C(=O)C1CC=CCC1C(=O)O (stereo not given) | i | -5.94* | i | i | i
Cc1ccsc1CN(C)CC(=O)Nc1ccc([N+](=O)[O-])cc1Cl | i | i | i | i | -8.5*
Cc1sc2nc(CSc3cccc(C(F)(F)F)c3)[nH]c(=O)c2c1C | i | -5.11* | i | i | i
CC(=O)Nc1ccc(NC(=O)Nc2ccc3c(c2)N(C)C(=O)CS3)cc1 | i | i | i | i | i
COc1ccccc1N1CCN(C2CCN(C3CCC(c4ccccc4)CC3)CC2)CC1 (stereo not given) | i | i | i | 9.05* | i
CCOc1cc(C(=O)OC(C)C(=O)Nc2ccc(NC(C)=O)cc2)ccc1OCC(=O)N1CCCCC1 (stereo not given) | i | i | i | i | i
SMILES | RGS4 inh | MrgX1 antagonist | MrgX1 agonist | MrgX1 PAM | RGS4 act
CC(C)(C)N(CC(=O)NC1CCCCC1)C(=O)CS(=O)CC(=O)Nc1ccc(F)cc1 (stereo not given) | i | i | i | i | i
CCOc1ccc(N2C(=O)C3CCCN3C2=O)cc1 (stereo not given) | i | i | i | i | i
O=C(Nc1ccnn1C1CCN(Cc2cccc(OCCO)c2)CC1)C1CCOC1 (stereo not given) | i | i | i | i | i
Cc1cc(N2CCCC2)ccc1/C=C1/C(=O)N(C)C(=S)N1C | i | i | i | i | i
CC1=CC2=NC(=O)/C(=C\c3cc(C)n(-c4ccccc4F)c3C)C(=N)N2O1 | i | i | i | i | i
CC(=O)Nc1ccc(/C=C/c2nc(-c3ccccc3O)n[nH]2)cc1 | i | i | i | i | i
CN(C)CCOC(C)(c1ccccc1)c1ccccn1 (stereo not given) | i | i | i | i | i
C/C(CCc1oc2ccccc2c1-c1ccc(C)o1)=N/O | i | i | 28.3* | i | i
CCN(CC(=O)Nc1c(F)cccc1F)C(=O)c1ccc2ncsc2c1 | i | i | i | i | i
Cc1sc2ncnc(NCC(c3ccccc3)N(C)C)c2c1C (stereo not given) | i | i | i | i | -7.49*
COc1ccc(CC(=O)Nc2cccc(-c3nnc(-c4ccc(C)cc4)o3)c2)cc1OC | i | i | i | i | -10.1*
CC(=O)Nc1ccc(Nc2nc(C(F)(F)F)nc3c2nnn3Cc2ccccc2Cl)cc1 | i | i | i | i | i
O=C(Nc1ccc(Br)c2ccccc12)c1ccc2ccccc2c1O | i | i | i | i | -7.5*
COc1ccc(S(=O)(=O)N2CCc3ccccc32)cc1C(=O)OCC(=O)c1c(N)n(C)c(=O)n(C)c1=O | i | i | i | i | -9.62*
COC(=O)c1ccccc1SC(CC(=O)c1ccccc1)c1ccc(F)cc1 (stereo not given) | i | i | i | i | -7.13*
COc1cc([N+](=O)[O-])cc(/C=N/NC(=O)c2cc(C)nc3ccccc23)c1O | i | i | i | i | i
COc1cccc(CN2CCN(C(=O)c3cc(-c4ccncc4)nc4ccc(C)cc34)CC2)c1 | i | i | i | i | -7*
Cc1ccc(NC(=O)C(=O)NCc2ccc(/C=C(/C#N)C(=O)NCc3cccnc3)o2)cc1C | i | i | i | i | i
Cc1cc(Cl)ccc1OCC(=O)NN1C(=O)C2C3C=CC(C3)C2C1=O (stereo not given) | i | -6.12* | i | i | i
Cc1ccc(C)c(NC(=O)COC(=O)CNC(=O)c2ccccc2Cl)c1 | i | i | i | i | i
CC(=O)Nc1ccc(S(=O)(=O)NCCSCc2ccc(Cl)cc2Cl)cc1 | i | i | i | i | i
N#CCCN(C(=O)COC(=O)c1ccc(CNS(=O)(=O)c2ccc(F)c(Cl)c2)cc1)c1ccc(F)cc1 | i | i | i | i | -8.84*
